Experiments:
[1] = target: Aldo-keto reductase family 1 member B1 (Bos taurus) (UniProt P16116); experiment: In vitro inhibition of aldose reductase in partially purified bovine lens preparation at a concentration of 10e -7M.
Procedure, shortened: (§1)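 Enzyme from bovine lens, partially purified by the cited method with the final chromatographic step omitted. DL-Glyceraldehyde was the substrate. Test compounds were run in duplicate at 1×10⁻⁵, 1×10⁻⁶, 1×10⁻⁷ or 4×10⁻⁸ M. Values are % inhibition of enzymatic activity.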

[2] = target: Aldo-keto reductase family 1 member B1 (Bos taurus) (UniProt P16116); experiment: In vitro inhibition of aldose reductase in partially purified bovine lens preparation at a concentration of 10e-6 M.; procedure, shortened: as §1
Rattus norvegicus [3] = experiment: In vivo inhibition of galactitol accumulation in the sciatic nerve of rats fed 20% galactose for 4 day at 94 mg/kg/day dose; NS = No Significant inhibition of polyol accumulation; type: functional, organism-based
Rattus norvegicus [4] = experiment: In vivo inhibition of galactitol accumulation in the diaphragm of rats fed 20% galactose for 4 day at 94 mg/kg/day dose; NS = No Significant inhibition of polyol accumulation; type: functional, organism-based
Procedure, shortened: (§2)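 Male Sprague-Dawley rats (50–70 g) in groups of six were fed chow with 20% (w/w) galactose. Controls received 20% glucose instead. Test compound was mixed into the diet, and dose was calculated from actual food intake. Rats were killed by decapitation after 4 days. Result is % lowering of tissue galactitol versus galactose-fed controls, as the mean of six animals, compared by Dunnett's multiple comparison.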

Rattus norvegicus [5] = experiment: (§3) In vivo inhibition of galactitol accumulation in the sciatic nerve of rats fed 20% galactose for 4 day at 95 mg/kg/day dose; NS= No Significant inhibition of polyol accumulation; type: functional, organism-based
Rattus norvegicus [6] = experiment: as §3; type: functional, organism-based; remark: listed apart in the source
[7] = target: Aldo-keto reductase family 1 member B1 (Bos taurus) (UniProt P16116); experiment: in vitro inhibition of aldose reductase in partially purified bovine lens preparation at a concentration of 10e -6M.
[8] = target: Aldo-keto reductase family 1 member B1 (Bos taurus) (UniProt P16116); experiment: In vitro inhibition of aldose reductase in partially purified bovine lens preparation at a concentration of 4*10e -8M.; procedure, shortened: as §1
Rattus norvegicus [9] = experiment: In vivo inhibition of galactitol accumulation in the diaphragm of rats fed 20% galactose for 4 day at 101 mg/kg/day dose; type: functional; procedure, shortened: as §2
Rattus norvegicus [10] = experiment: In vivo inhibition of galactitol accumulation in the sciatic nerve of rats fed 20% galactose for 4 day at 70 mg/kg/day dose; type: functional; procedure, shortened: as §2
Rattus norvegicus [11] = experiment: In vivo inhibition of galactitol accumulation in the diaphragm of rats fed 20% galactose for 4 day at 70 mg/kg/day dose; type: functional; procedure, shortened: as §2
Rattus norvegicus [12] = experiment: In vivo inhibition of galactitol accumulation in the diaphragm of rats fed 20% galactose for 4 day at 95 mg/kg/day dose; type: functional; procedure, shortened: as §2
Rattus norvegicus [13] = experiment: In vivo inhibition of galactitol accumulation in the sciatic nerve of rats fed 20% galactose for 4 day at 95 mg/kg/day dose; type: functional
Rattus norvegicus [14] = experiment: In vivo inhibition of galactitol accumulation in the diaphragm of rats fed 20% galactose for 4 day at 102 mg/kg/day dose; type: functional; procedure, shortened: as §2
[15] = target: Aldo-keto reductase family 1 member B1 (Bos taurus) (UniProt P16116); experiment: In vitro inhibition of Aldose reductase in partially purified bovine lens preparation at a concentration of 10e -7M.; procedure, shortened: as §1
[16] = target: Aldo-keto reductase family 1 member B1 (Bos taurus) (UniProt P16116); experiment: In vitro inhibition of Aldose reductase in partially purified bovine lens preparation at a concentration of 4*10e -8M.; procedure, shortened: as §1
Rattus norvegicus [17] = experiment: In vivo inhibition of galactitol accumulation in the sciatic nerve of rats fed 20% galactose for 4 day at 98 mg/kg/day dose; NS = No Significant inhibition of polyol accumulation; type: functional, organism-based
Rattus norvegicus [18] = experiment: In vivo inhibition of galactitol accumulation in the diaphragm of rats fed 20% galactose for 4 day at 98 mg/Kg/day; NS = No Significant inhibition of polyol accumulation; type: functional, organism-based; procedure, shortened: as §2
[19] = target: Aldo-keto reductase family 1 member B1 (Bos taurus) (UniProt P16116); experiment: in vitro inhibition of Aldose reductase in partially purified bovine lens preparation at a concentration of 10e-6 M.
Rattus norvegicus [20] = experiment: In vivo inhibition of galactitol accumulation in the sciatic nerve of rats fed 20% galactose for 4 day at 77 mg/kg/day dose; NS = No Significant inhibition of polyol accumulation; type: functional, organism-based; procedure, shortened: as §2
Rattus norvegicus [21] = experiment: In vivo inhibition of galactitol accumulation in the diaphragm of rats fed 20% galactose for 4 day at 77 mg/kg/day dose; NS = No Significant inhibition of polyol accumulation; type: functional, organism-based; procedure, shortened: as §2
Rattus norvegicus [22] = experiment: In vivo inhibition of galactitol accumulation in the sciatic nerve of rats fed 20% galactose for 4 day at 91 mg/kg/day dose; NS = No Significant inhibition of polyol accumulation; type: functional, organism-based; procedure, shortened: as §2
Rattus norvegicus [23] = experiment: In vivo inhibition of galactitol accumulation in the diaphragm of rats fed 20% galactose for 4 day at 91 mg/kg/day dose; NS = No Significant inhibition of polyol accumulation; type: functional, organism-based; procedure, shortened: as §2
[24] = target: Aldo-keto reductase family 1 member B1 (Bos taurus) (UniProt P16116); experiment: In vitro inhibition of aldose reductase in partially purified bovine lens preparation at a concentration of 10e -5M.; details: in the assay text read “10e -6M” for “10e -5M”; procedure, shortened: as §1
[25] = target: Aldo-keto reductase family 1 member B1 (Bos taurus) (UniProt P16116); experiment: In vitro inhibition of aldose reductase in partially purified bovine lens preparation at a concentration of 10e -6M.; procedure, shortened: as §1
Rattus norvegicus [26] = experiment: In vivo inhibition of galactitol accumulation in the sciatic nerve of rats fed 20% galactose for 4 day at 96 mg/kg/day dose; type: functional
Rattus norvegicus [27] = experiment: In vivo inhibition of galactitol accumulation in the diaphragm of rats fed 20% galactose for 4 day at 96 mg/kg/day dose; type: functional; procedure, shortened: as §2

## Cc1nc2ccc(Br)cc2c(=S)n1CC(=O)O
[1]
  inhibition: 54%
[2]
  inhibition: 88%
Rattus norvegicus [3]
  Lowering: Not significant
Rattus norvegicus [4]
  Lowering: Not significant

## O=C(O)Cn1c(=O)c2cc(Br)ccc2n(Cc2ccc(C(F)(F)F)cc2)c1=O
Rattus norvegicus [5]
  Lowering: Not significant
Rattus norvegicus [6]
  Lowering: Not significant
[7]
  inhibition: 54%

## O=C(O)CN1CN(Cc2ccc(Cl)c(Cl)c2)C(=O)c2cc(Cl)ccc21
[1]
  inhibition: 87%
[8]
  inhibition: 54%
Rattus norvegicus [5]
  Lowering: Not significant
Rattus norvegicus [9]
  Lowering: 29%

## O=C(O)Cn1c(=O)c2cc(Cl)ccc2n(Cc2ccc(Br)cc2F)c1=S
[1]
  inhibition: 70%
[8]
  inhibition: 24%
Rattus norvegicus [10]
  Lowering: 39%
Rattus norvegicus [11]
  Lowering: 60%

## O=C(O)Cn1c(=O)c2cc(Cl)ccc2n(Cc2ccc(Cl)c(Cl)c2)c1=O
[1]
  inhibition: 71%
[8]
  inhibition: 29%
Rattus norvegicus [12]
  Lowering: 83%
Rattus norvegicus [13]
  Lowering: 72%

## COc1ccc(Cn2c(=O)n(CC(=O)O)c(=O)c3cc(Br)ccc32)cc1Br
[8]
  inhibition: 32%
Rattus norvegicus [14]
  Lowering: 24%
Rattus norvegicus [5]
  Lowering: Not significant

## O=C(O)Cn1c2ccc([N+](=O)[O-])cc2c(=O)n1Cc1ccc(Cl)c(Cl)c1
[15]
  inhibition: 41%
[16]
  inhibition: 27%
Rattus norvegicus [17]
  Lowering: Not significant
Rattus norvegicus [18]
  Lowering: Not significant

## O=C(O)Cn1cnc2ccc(Br)cc2c1=O
[19]
  inhibition: 32%
Rattus norvegicus [20]
  Lowering: Not significant
Rattus norvegicus [21]
  Lowering: Not significant

## O=C(O)Cn1c(=O)c2cc(Br)ccc2n(C(=O)c2ccccc2)c1=O
Rattus norvegicus [5]
  Lowering: Not significant
Rattus norvegicus [6]
  Lowering: Not significant
[7]
  inhibition: 46%

## C=CCn1c(=O)n(CC(=O)O)c(=O)c2cc(Br)ccc21
Rattus norvegicus [5]
  Lowering: Not significant
Rattus norvegicus [6]
  Lowering: Not significant
[7]
  inhibition: 31%

## O=C(O)Cn1c(C(F)(F)F)nc2ccc(Br)cc2c1=O
[1]
  inhibition: 23%
[2]
  inhibition: 45%
Rattus norvegicus [22]
  Lowering: Not significant
Rattus norvegicus [23]
  Lowering: Not significant

## O=C(O)Cn1c(=O)c2ccccc2n(-c2ccccc2)c1=O
[24]
  inhibition: 45%

## CC(c1ccccc1)n1c(=O)n(CC(=O)O)c(=O)c2cc(Br)ccc21 (stereo not drawn)
[25]
  inhibition: 34%
Rattus norvegicus [5]
  Lowering: Not significant

## O=C(O)Cn1c(=O)c2cc(Br)ccc2n(CCc2ccccc2)c1=O
[24]
  inhibition: 34%
Rattus norvegicus [5]
  Lowering: Not significant
Rattus norvegicus [6]
  Lowering: Not significant

## COc1ccc(Cn2c(=O)n(CC(=O)O)c(=O)c3cc(Br)ccc32)cc1
[1]
  inhibition: 31%
[8]
  inhibition: 11%
Rattus norvegicus [5]
  Lowering: Not significant
Rattus norvegicus [6]
  Lowering: Not significant

## O=C(O)Cn1c2ccccc2c(=O)n1Cc1ccc(Br)cc1F
[15]
  inhibition: 42%
[16]
  inhibition: 28%
Rattus norvegicus [26]
  Lowering: 25%
Rattus norvegicus [27]
  Lowering: 51%

## O=C(O)Cn1c(=O)c2c(Cl)cccc2n(Cc2ccc(Br)cc2F)c1=O
[1]
  inhibition: 70%
[8]
  inhibition: 33%
Rattus norvegicus [12]
  Lowering: 46%
Rattus norvegicus [5]
  Lowering: Not significant

## Cn1c(=O)n(CC(=O)O)c(=O)c2cc(Cl)ccc21
[24]
  inhibition: 60%

Reference: ChEMBL document CHEMBL1125678, “Quinazolineacetic acids and related analogues as aldose reductase inhibitors” (J Med Chem, 1991)
